Experimental data gathered from unrelated publications.
HDAC11: Histone deacetylase 11 (HDAC11, Homo sapiens, UniProt Q96DB2)
CHRM1: Muscarinic acetylcholine receptor M1 (CHRM1, Homo sapiens, UniProt P11229)
CYP3A4: Cytochrome P450 3A4 (CYP3A4, Homo sapiens, UniProt P08684)
ALDH2: Aldehyde dehydrogenase, mitochondrial (ALDH2, Homo sapiens, UniProt P05091)

| Structure (SMILES) | target | assay | system | setting | IC50 [µM] |
| --- | --- | --- | --- | --- | --- |
| COc1ccc(N(Cc2csc(-c3ccc(C)cc3)n2)C(=O)CCCCCC(=O)NO)cc1 | HDAC11 | enzyme activity, inhibitor |  |  | > 10 |
| O=C(CCNC(=O)CNC(=O)CC(c1ccccc1)(c1ccccc1)c1ccccc1)NC[C@H]1CCCN(Cc2ccc(F)cc2)C1 | CHRM1 | ligand displacement, radioligand |  | cell membranes | 13.9 |
| N=C(N)c1ccc2cc(OC(=O)c3ccc(N=C(N)N)cc3)ccc2c1 | Coagulation factor XII (F12, Homo sapiens, UniProt P00748) | enzyme activity, inhibitor |  |  | 0.0326 |
| Cc1ccc(OCC(=O)N[C@@H](Cc2c[nH]c3ccccc23)C(=O)OC(C)C)cc1 | Cytochrome P450 1A2 (CYP1A2, Homo sapiens, UniProt P05177) | enzyme activity, inhibitor | human, liver microsomes | 30 min | > 50 |
| CN(C)C(=O)c1cc2cnc(Nc3ccc(-c4ccc5c(=O)cc(N6CCOCC6)oc5c4)cc3)nc2n1C1CCCC1 | CYP3A4 | enzyme activity, inhibitor, fluorescence |  | pH 8 | 56.1 |
| CN(C)CCC=C1c2ccccc2CCc2ccccc21 | Short transient receptor potential channel 5 (Mus musculus, UniProt Q9QX29) | ion current, inhibitor, patch clamp |  |  | 2.88 |
| Cn1ccc(-c2ccc(-c3cc(C(=O)O)cc4cc(-c5ccc(C(F)(F)F)cc5)ccc34)cc2)n1 | CYP3A4 | enzyme activity, inhibitor |  |  | 10.8 |
| O=C1Nc2ccccc2/C1=C\c1cc(F)c(O)c(F)c1 | ALDH2 | enzyme activity, inhibitor, fluorescence |  |  | 0.9 |
| Cc1cc2c(cc1C)N[C@H](c1ccccc1)[C@@H](O)C(=O)N2 | Tyrosine-protein kinase JAK1 (JAK1, Homo sapiens, UniProt P23458) | enzyme activity, inhibitor, ELISA |  |  | 0.804 |
| Nc1nc2c(s1)C(c1ccccc1Cl)CC(=O)N2 (stereo not drawn) | ALDH2 | enzyme activity, inhibitor, fluorescence |  |  | < 10 |
| CC(C)(C)S(=O)(=O)c1cc2c(Nc3ccc4scnc4c3)ncnc2cc1OCCOP(=O)(O)O | CYP3A4 | enzyme activity, inhibitor | human, liver microsomes | 5 min, pH 7.4, testosterone probe | 49 |
| O=C(CCNC(=O)CNC(=O)CC(c1ccccc1)(c1ccccc1)c1ccccc1)NCC1CCN(Cc2ccc(F)cc2)CC1 | CHRM1 | ligand displacement, radioligand |  | cell membranes | 5.9 |
| O=C1Nc2ccccc2C12CC2c1cc(Cl)c(O)c(Cl)c1 (stereo not drawn) | ALDH2 | enzyme activity, inhibitor, fluorescence |  |  | > 50 |
| CCCN(CCC)S(=O)(=O)c1ccc(C(=O)O)cc1 | Taste receptor type 2 member 14 (TAS2R14, Homo sapiens, UniProt Q9NYV8) | inositol phosphate, antagonist, TR-FRET |  |  | 600 |
| COc1ccc(N(Cc2csc(-c3ccc(Br)cc3)n2)C(=O)CCCCCC(=O)NO)cc1 | HDAC11 | enzyme activity, inhibitor |  |  | > 10 |
| CC(C)N(CCC(=O)c1ccc2ccccc2c1)Cc1ccccc1 | ALDH2 | enzyme activity, inhibitor, fluorescence |  |  | < 10 |
| CCc1oc2cc(F)c(F)cc2c1C(=O)c1cc(Br)c(O)c(Br)c1 | Solute carrier organic anion transporter family member 1B1 (SLCO1B1, Homo sapiens, UniProt Q9Y6L6) | transporter uptake, inhibitor, radiometric |  | oocytes | 7.34 |
| CC(C)C[C@H](NC(=O)[C@@H](NC(=O)N[C@@H](Cc1ccccc1)C(=O)O)[C@@H]1CCN=C(N)N1)C(=O)N[C@H](C=O)Cc1ccccc1 | Chymase (CMA1, Homo sapiens, UniProt P23946) | enzyme activity, inhibitor |  |  | 0.00777 |
